From ChEMBL document CHEMBL1145212, “Fluorinated diaryl sulfides as serotonin transporter ligands: synthesis, structure-activity relationship study, and in vivo evaluation of fluorine-18-labeled compounds as PET imaging agents” (J Med Chem, 2005)

Columns and labels:
[1] = species: Rattus norvegicus; test: Regional uptake of [18F]AFA in hippocampus of rat pretreated with compound GBR-12935; n=3; assay type: functional, organism-based; details: tested as the 18F-labelled form
Method in brief: (§1)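 Male Sprague-Dawley rats, three per group, received blocker (2 mg/kg iv in saline) or saline only (controls) 10–15 min before about 20 µCi of tail-vein F-18 radioligand. Killed 60 min after tracer. Blood and brain regions weighed and gamma-counted. %ID/g was decay- and tail-corrected; mean ± SD.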

[2] = species: Rattus norvegicus; test: Regional uptake of [18F]AFA in thalamus of rat pretreated with compound citalopram; n=3; assay type: functional, organism-based; details: tested as the 18F-labelled form; method in brief: as §1
[3] = species: Rattus norvegicus; test: Regional uptake of [18F]AFA in frontal cortex of rat pretreated with compound citalopram; n=3; assay type: functional, organism-based; details: tested as the 18F-labelled form; method in brief: as §1
[4] = species: Rattus norvegicus; test: Regional uptake of [18F]-AFA in striatum of rat pretreated with compound GBR-12935; n=3; assay type: functional, organism-based; details: tested as the 18F-labelled form; method in brief: as §1
[5] = species: Rattus norvegicus; test: Regional uptake of [18F]AFA in thalamus of rat pretreated with compound GBR-12935; n=3; assay type: functional, organism-based; details: tested as the 18F-labelled form; method in brief: as §1
[6] = target: Sodium-dependent serotonin transporter (Rattus norvegicus) (UniProt P31652); test: Specific binding in rat hypothalamus at 90 min postinjection in vivo; assay type: functional, organism-based; details: tested as the 18F-labelled form
Method in brief: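 Male Sprague-Dawley rats, n=3 per time point, received about 20 µCi of F-18 radioligand in saline iv by tail vein and were killed at 10–120 min. %ID/g was measured with decay and tail-residual correction. Hypothalamic specific binding = (%ID/g hypothalamus − %ID/g cerebellum)/%ID/g cerebellum; mean ± SD.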

[7] = target: Sodium-dependent serotonin transporter (Rattus norvegicus) (UniProt P31652); test: Specific binding of [18F]AFA in rat hypothalamus after GBR-12935 treatment; n=3; assay type: functional, tissue-based; details: tested as the 18F-labelled form
Method in brief: (§2)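 Rats, three per group, were pretreated iv with blocker at 2 mg/kg in saline, or with saline as control, 10–15 min before tail-vein F-18 radioligand (about 20 µCi). Killed at 60 min and regional %ID/g determined. Specific binding = (region activity − cerebellum activity)/cerebellum activity; mean ± SD.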

[8] = target: Sodium-dependent serotonin transporter (Rattus norvegicus) (UniProt P31652); test: Specific binding of [18F]-AFA in rat striatum after citalopram treatment; n=3; assay type: functional, tissue-based; details: tested as the 18F-labelled form; method in brief: as §2
[9] = species: Rattus norvegicus; test: Regional uptake of [18F]AFA in frontal cortex of rat pretreated with compound 7d; n=3; assay type: functional, organism-based; details: tested as the 18F-labelled form
[10] = species: Rattus norvegicus; test: Regional uptake of [18F]AFA in blood of rat pretreated with compound 7d; n=3; assay type: functional, organism-based; details: tested as the 18F-labelled form
[11] = species: Rattus norvegicus; test: Regional uptake of [18F]AFA in hippocampus of rat pretreated with compound citalopram; n=3; assay type: functional, organism-based; details: tested as the 18F-labelled form; method in brief: as §1
[12] = species: Rattus norvegicus; test: Regional uptake of [18F]AFA in striatum of rat pretreated with compound 7d; n=3; assay type: functional, organism-based; details: tested as the 18F-labelled form
[13] = target: Sodium-dependent serotonin transporter (Homo sapiens, UniProt P31645); test: In vitro displacement of [3H]paroxetine from human serotonin transporter expressed in HEK293 cells; assay type: cell-based
[14] = species: Rattus norvegicus; test: Regional uptake of [18F]-AFA in hypothalamus of rat pretreated with compound nisoxetine; n=3; assay type: functional, organism-based; details: tested as the 18F-labelled form; method in brief: as §1
[15] = target: Sodium-dependent serotonin transporter (Rattus norvegicus) (UniProt P31652); test: Specific binding of [18F]AFA in rat frontal cortex after nisoxetine treatment; n=3; assay type: functional, tissue-based; details: tested as the 18F-labelled form; method in brief: as §2
[16] = species: Rattus norvegicus; test: Regional uptake of [18F]-AFM in thalamus of rat pretreated with compound 7d; n=3; details: tested as the 18F-labelled form
[17] = target: Sodium-dependent serotonin transporter (Rattus norvegicus) (UniProt P31652); test: Specific binding of [18F]AFA in rat hippocampus after citalopram treatment; n=3; assay type: functional, tissue-based; details: tested as the 18F-labelled form; method in brief: as §2
[18] = species: Rattus norvegicus; test: Regional uptake of [18F]AFA in hypothalamus of rat pretreated with compound citalopram; n=3; assay type: functional, organism-based; details: tested as the 18F-labelled form; method in brief: as §1
[19] = species: Rattus norvegicus; test: Regional uptake of [18F]-AFA in blood of rat pretreated with compound citalopram; n=3; assay type: functional, organism-based; details: tested as the 18F-labelled form; method in brief: as §1
[20] = target: Sodium-dependent serotonin transporter (Rattus norvegicus) (UniProt P31652); test: Specific binding of [18F]AFA in rat hippocampus after nisoxetine treatment; n=3; assay type: functional, tissue-based; details: tested as the 18F-labelled form; method in brief: as §2
[21] = target: Sodium-dependent serotonin transporter (Rattus norvegicus) (UniProt P31652); test: Specific binding of [18F]AFA in rat hippocampus after GBR-12935 treatment; n=3; assay type: functional, tissue-based; details: tested as the 18F-labelled form; method in brief: as §2
[22] = species: Rattus norvegicus; test: Regional uptake of [18F]AFA in hippocampus of rat pretreated with compound 7d; n=3; assay type: functional, organism-based; details: tested as the 18F-labelled form
[23] = target: Sodium-dependent serotonin transporter (Rattus norvegicus) (UniProt P31652); test: Specific binding of [18F]AFA in rat thalamus after GBR-12935 treatment; n=3; assay type: functional, tissue-based; details: tested as the 18F-labelled form; method in brief: as §2
[24] = target: Sodium-dependent serotonin transporter (Rattus norvegicus) (UniProt P31652); test: Specific binding of [18F]AFA in rat thalamus after nisoxetine treatment; n=3; assay type: functional, tissue-based; details: tested as the 18F-labelled form; method in brief: as §2

Sequence of Sodium-dependent serotonin transporter (Rattus norvegicus) (P31652 whole entry): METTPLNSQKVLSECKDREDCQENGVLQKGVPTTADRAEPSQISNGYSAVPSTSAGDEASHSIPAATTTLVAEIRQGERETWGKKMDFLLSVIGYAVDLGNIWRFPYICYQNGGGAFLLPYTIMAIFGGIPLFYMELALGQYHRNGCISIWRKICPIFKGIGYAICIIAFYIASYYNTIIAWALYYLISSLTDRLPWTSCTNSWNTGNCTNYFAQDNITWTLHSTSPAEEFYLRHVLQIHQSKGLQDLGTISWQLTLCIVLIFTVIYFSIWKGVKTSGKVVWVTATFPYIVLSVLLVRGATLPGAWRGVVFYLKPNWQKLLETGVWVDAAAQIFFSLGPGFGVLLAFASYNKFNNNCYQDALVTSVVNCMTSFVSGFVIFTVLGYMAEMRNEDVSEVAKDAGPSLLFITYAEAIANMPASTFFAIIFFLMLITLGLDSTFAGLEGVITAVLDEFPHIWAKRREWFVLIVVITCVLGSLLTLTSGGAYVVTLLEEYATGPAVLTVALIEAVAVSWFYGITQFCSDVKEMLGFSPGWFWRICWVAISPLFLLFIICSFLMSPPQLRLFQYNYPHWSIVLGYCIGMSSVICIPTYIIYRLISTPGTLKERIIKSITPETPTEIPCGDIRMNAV
Sequence of Sodium-dependent serotonin transporter (P31645 whole entry): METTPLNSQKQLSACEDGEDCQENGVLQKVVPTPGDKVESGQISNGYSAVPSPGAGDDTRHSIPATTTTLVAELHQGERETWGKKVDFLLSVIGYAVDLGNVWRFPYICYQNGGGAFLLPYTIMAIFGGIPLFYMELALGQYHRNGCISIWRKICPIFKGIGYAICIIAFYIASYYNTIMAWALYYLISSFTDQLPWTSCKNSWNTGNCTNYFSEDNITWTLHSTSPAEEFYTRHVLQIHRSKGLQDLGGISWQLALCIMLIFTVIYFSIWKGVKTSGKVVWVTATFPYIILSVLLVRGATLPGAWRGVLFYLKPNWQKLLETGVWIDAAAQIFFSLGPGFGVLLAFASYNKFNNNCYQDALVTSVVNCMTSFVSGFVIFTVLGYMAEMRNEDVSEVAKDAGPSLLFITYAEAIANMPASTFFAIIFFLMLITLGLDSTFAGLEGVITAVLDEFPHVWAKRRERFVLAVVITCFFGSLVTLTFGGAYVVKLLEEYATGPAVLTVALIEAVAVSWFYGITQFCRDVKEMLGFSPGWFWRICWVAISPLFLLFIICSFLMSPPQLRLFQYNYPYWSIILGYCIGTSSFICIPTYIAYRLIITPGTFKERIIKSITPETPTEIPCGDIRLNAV

Specific binding (dimensionless ratio) [6]: 5.81 | Specific binding [7]: 5.3 %ID/g | Specific binding [8]: 0.52 %ID/g | Ki [13]: 1.04 nM | Specific binding [15]: 4.02 %ID/g | Specific binding [17]: 0.67 %ID/g | Specific binding [20]: 2.72 %ID/g | Specific binding [21]: 3.51 %ID/g | Specific binding [23]: 4.38 %ID/g | Specific binding [24]: 4.71 %ID/g
Compound: CN(C)Cc1ccccc1Sc1ccc(CF)cc1N
Uptake [1]: 0.59 %ID/g | Uptake [2]: 0.16 %ID/g | Uptake [3]: 0.11 %ID/g | Uptake [4]: 0.7 %ID/g | Uptake [5]: 0.74 %ID/g | Uptake [9]: 0.12 %ID/g | Uptake [10]: 0.11 %ID/g | Uptake [11]: 0.13 %ID/g | Uptake [12]: 0.14 %ID/g | Uptake [14]: 0.73 %ID/g | Uptake [16]: 0.17 %ID/g | Uptake [18]: 0.18 %ID/g | Uptake [19]: 0.12 %ID/g | Uptake [22]: 0.13 %ID/g
